Active and inactive are the calls of the source. The calls are words filed in the database; no cut-off is given here.
Legend:
T47D = assay: Antiproliferative activity against human T47D cells assessed as reduction in cell viability after 48 hrs by CellTiter-Blue assay; assay type: functional; conditions: read-out: LC50 (the source's name)
Outline: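 NCI-60 panel lines grown in RPMI1640 with 10% FBS at 37 °C, 5% CO₂. Seeded at 5,000–10,000 cells/well and pre-incubated overnight. Exposed for 48 h to six 10-fold dilutions (top final 10 μM), with a time-zero plate read at dosing. CellTiter-Blue (0.125 mg/mL) for 2–4 h, fluorescence 560/590 nm, triplicate curves.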

[1] = biological target: Aminopeptidase N (Sus scrofa) (UniProt P15145); assay: Inhibition of porcine kidney microsomal APN at 10 uM using L-leucine-p-nitroanilide as substrate preincubated for 5 mins followed by substrate addition and measured after 30 mins by microplate reader analysis; assay type: subcellular; conditions: Sus scrofa domesticus
Aminopeptidase N (Sus scrofa), sequence (P15145 whole entry): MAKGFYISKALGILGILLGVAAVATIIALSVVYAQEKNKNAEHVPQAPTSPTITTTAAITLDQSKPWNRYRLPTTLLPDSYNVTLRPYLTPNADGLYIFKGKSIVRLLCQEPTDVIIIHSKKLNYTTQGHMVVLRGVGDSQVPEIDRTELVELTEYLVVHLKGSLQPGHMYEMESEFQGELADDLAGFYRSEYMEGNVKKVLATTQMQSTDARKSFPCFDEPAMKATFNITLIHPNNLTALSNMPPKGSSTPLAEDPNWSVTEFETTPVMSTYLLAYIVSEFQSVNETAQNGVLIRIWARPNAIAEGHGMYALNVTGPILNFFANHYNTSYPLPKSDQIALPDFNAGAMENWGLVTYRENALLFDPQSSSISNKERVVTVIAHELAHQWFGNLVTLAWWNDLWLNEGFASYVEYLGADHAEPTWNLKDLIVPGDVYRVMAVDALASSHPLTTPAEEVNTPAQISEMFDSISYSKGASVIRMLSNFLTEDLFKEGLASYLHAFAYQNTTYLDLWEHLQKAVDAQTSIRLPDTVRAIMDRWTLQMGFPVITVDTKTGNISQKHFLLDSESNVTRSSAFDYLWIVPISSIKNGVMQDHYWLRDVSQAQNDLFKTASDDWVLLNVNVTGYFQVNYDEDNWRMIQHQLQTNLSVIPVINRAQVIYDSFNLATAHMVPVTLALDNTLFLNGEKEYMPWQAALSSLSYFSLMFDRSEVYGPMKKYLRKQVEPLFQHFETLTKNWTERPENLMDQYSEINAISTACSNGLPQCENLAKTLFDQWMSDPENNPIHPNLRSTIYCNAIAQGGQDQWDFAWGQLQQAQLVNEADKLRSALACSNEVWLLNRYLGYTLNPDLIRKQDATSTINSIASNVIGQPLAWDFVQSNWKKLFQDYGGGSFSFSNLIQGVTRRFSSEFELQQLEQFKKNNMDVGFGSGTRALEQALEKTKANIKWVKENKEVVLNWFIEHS
Outline: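 Porcine kidney microsomal aminopeptidase (CD13) with test agent (final 50 and 10 μM; bestatin 10 μM as reference), 5 min, then L-leucine-p-nitroanilide added. Incubated 30 min at 37 °C; absorbance read at 405 nm.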

Trypsin (Homo sapiens) = Trypsin (Homo sapiens) (UniProt P07477+P07478+P35030); assay: Inhibition of trypsin (unknown origin); assay type: protein assay
HOP-92 = assay: Antiproliferative activity against human HOP92 cells assessed as reduction in cell viability after 48 hrs by CellTiter-Blue assay; assay type: functional; conditions: HOP-92, 48 h, read-out: LC50 (the source's name)
Outline: (§1)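 Cells grown in RPMI1640 with 10% FBS at 37 °C, 5% CO₂. 5,000–10,000 cells/well were pre-incubated overnight, and a time-zero CellTiter-Blue read was taken. Six 10-fold dilutions (top final 10 μM) were applied for 48 h, followed by 0.125 mg/mL CellTiter-Blue for 2–4 h. Resorufin fluorescence was read at ex 560/em 590 nm. […] Triplicates.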

HL-60 = assay: Antiproliferative activity agaisnt p53 null human HL60 cells at 10 uM after 48 hrs by CellTiter-blue assay; assay type: functional, cell-based
SNB-19 = assay: Antiproliferative activity against human SNB19 cells assessed as reduction in cell viability after 48 hrs by CellTiter-Blue assay; assay type: functional; conditions: SNB-19, 48 h, read-out: LC50 (the source's name); outline: as §1
OVCAR-3 = assay: Antiproliferative activity against human OVCAR3 cells assessed as reduction in cell viability after 48 hrs by CellTiter-Blue assay; assay type: functional; conditions: OVCAR-3, 48 h, read-out: LC50 (the source's name); outline: as §1
[2] = Mutagenecity in Salmonella typhimurium TA100 at 10 uM in presence of S9 liver homogenate after 2 to 3 days by mini-Ames test; assay type: toxicity; conditions: salmonella enterica subsp. enterica serovar typhimurium, s9, 10 µM
Outline: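 Compound was tested at a final 10 μM undiluted plus four serial dilutions, with S9 mix and glucose/biotin/trace-histidine exposure solution, for 100 min at 37 °C. Reversion medium was added and cultures dispensed to 96 wells for 2–3 days at 37 °C. Yellow or partial-yellow wells were scored positive; 2-aminoanthracene was the positive control.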

MV4-11 [3] = assay: Inhibition of MDM2 degradation in human MV4-11 cells harboring wild type p53/FLT3-ITD mutant at 100 nM after 12 hrs in presence of MDM2 inhibitor RG7388 by Western blot analysis relative to control; assay type: functional; conditions: MV4-11, 12 h
Outline: (§2)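 Cells (1,500,000 per well) grown 12 h, then drug-treated as specified. Lysed in RIPA buffer, sonicated, centrifuged, protein normalized by BCA. Run on 4–12% Bis-Tris gels in MES, transferred, probed overnight at 4 °C with primary antibodies at 1/1000. Actin served as reference for LC3-II quantitation.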

MV4-11 [4] = assay: Inhibition of autophagy in human MV4-11 cells assessed as cell death at 200 nM after 24 hrs in presence of 5 uM of chloroquine by CellTiter-blue dye based spectrophotometric analysis; assay type: functional
Outline: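 MV4-11 cells grown 12 h, then given 200 nM test agent alone or with z-VAD, chloroquine (5 μM) or wortmannin (100 nM) for 24 h. Viability by CellTiter-Blue (0.125 mg/mL, 2–4 h), resorufin fluorescence 560/590 nm, compared with t = 0 wells; n = 3.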

MV4-11 [5] = assay: Induction of apoptosis in human MV4-11 cells harboring wild type p53/FLT3-ITD mutant assessed as c-FLIP degradation at 50 to 200 nM after 24 hrs by Western blot analysis; assay type: functional, cell-based; outline: as §2
SK-MEL-28 = assay: Antiproliferative activity against human SK-MEL-28 cells assessed as reduction in cell viability after 48 hrs by CellTiter-Blue assay; assay type: functional; conditions: SK-MEL-28, 48 h, read-out: LC50 (the source's name); outline: as §1
SF-539 = assay: Antiproliferative activity against human SF539 cells assessed as reduction in cell viability after 48 hrs by CellTiter-Blue assay; assay type: functional; conditions: SF-539, 48 h, read-out: LC50 (the source's name); outline: as §1
NCI-H23 = assay: Antiproliferative activity against human NCI-H23 cells assessed as reduction in cell viability after 48 hrs by CellTiter-Blue assay; assay type: functional; conditions: NCI-H23, 48 h, read-out: LC50 (the source's name); outline: as §1
SR [6] = assay: […] in human SR cells harboring wild type p53 assessed as pro-caspase 3 cleavage at 50 to 200 nM after 24 hrs by Western blot analysis; assay type: cell-based
CAKI-1 = assay: Antiproliferative activity against human Caki1 cells assessed as reduction in cell viability after 48 hrs by CellTiter-Blue assay; assay type: functional; conditions: CAKI-1, 48 h, read-out: LC50 (the source's name); outline: as §1
HCC 2998 = assay: Antiproliferative activity against human HCC2998 cells assessed as reduction in cell viability after 48 hrs by CellTiter-Blue assay; assay type: functional; conditions: HCC 2998, 48 h, read-out: LC50 (the source's name); outline: as §1
[7] = biological target: Protein deacetylase HDAC6 (Homo sapiens) (UniProt Q9UBN7); assay: Inhibition of HDAC6 in human MV4-11 cells assessed as tubulin acetylation at 500 nM incubated for 3 hrs followed by compound washout and measured after 30 mins to 6 hrs by Western blot analysis; assay type: cell-based
Protein deacetylase HDAC6 (Homo sapiens), sequence (Q9UBN7 whole entry): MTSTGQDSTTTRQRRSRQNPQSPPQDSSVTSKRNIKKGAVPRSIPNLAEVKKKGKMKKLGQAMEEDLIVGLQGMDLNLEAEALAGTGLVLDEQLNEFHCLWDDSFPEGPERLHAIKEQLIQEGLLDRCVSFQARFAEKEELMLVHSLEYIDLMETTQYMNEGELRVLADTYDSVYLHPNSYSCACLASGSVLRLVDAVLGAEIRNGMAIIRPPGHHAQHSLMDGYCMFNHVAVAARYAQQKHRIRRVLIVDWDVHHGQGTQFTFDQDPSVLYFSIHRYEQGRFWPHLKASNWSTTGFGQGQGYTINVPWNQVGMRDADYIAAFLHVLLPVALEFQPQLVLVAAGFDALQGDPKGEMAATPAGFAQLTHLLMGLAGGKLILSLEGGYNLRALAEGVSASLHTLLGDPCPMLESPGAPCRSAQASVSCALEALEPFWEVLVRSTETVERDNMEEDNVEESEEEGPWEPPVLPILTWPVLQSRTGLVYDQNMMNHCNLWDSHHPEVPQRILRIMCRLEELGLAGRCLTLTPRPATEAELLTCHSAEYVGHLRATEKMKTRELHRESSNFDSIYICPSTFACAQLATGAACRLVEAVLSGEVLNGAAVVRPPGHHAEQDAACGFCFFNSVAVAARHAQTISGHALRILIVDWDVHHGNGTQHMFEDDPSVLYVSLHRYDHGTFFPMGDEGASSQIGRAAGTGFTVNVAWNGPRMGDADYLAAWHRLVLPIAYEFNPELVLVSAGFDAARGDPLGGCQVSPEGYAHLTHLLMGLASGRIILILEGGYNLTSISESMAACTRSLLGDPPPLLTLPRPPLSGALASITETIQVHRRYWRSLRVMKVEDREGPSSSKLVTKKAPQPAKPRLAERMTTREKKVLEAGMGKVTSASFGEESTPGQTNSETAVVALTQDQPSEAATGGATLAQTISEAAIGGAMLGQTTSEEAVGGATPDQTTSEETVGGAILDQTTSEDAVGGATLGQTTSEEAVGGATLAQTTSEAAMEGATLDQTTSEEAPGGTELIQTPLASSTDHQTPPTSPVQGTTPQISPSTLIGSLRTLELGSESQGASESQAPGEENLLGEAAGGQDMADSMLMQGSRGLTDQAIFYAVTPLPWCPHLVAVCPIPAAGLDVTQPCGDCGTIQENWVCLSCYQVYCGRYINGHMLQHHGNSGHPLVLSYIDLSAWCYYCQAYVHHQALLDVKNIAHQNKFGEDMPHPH
Outline: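 MV4-11 cells exposed for 3 h, drug washed out, then cultured drug-free for 30 min, 1, 3 or 6 h. Acetylation read by western blot; t = 0 taken right after the 3 h exposure.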

OVCAR-4 = assay: Antiproliferative activity against human OVCAR4 cells assessed as reduction in cell viability after 48 hrs by CellTiter-Blue assay; assay type: functional; conditions: OVCAR-4, 48 h, read-out: LC50 (the source's name); outline: as §1
MV4-11 [8] = assay: Induction of apoptosis in human MV4-11 cells harboring wild type p53/FLT3-ITD mutant assessed as upregulation of P21WAF1/Cip1 expression at 50 to 200 nM after 24 hrs by Western blot analysis; assay type: functional, cell-based; outline: as §2
NCI-H322M = assay: Antiproliferative activity against human NCI-H322M cells assessed as reduction in cell viability after 48 hrs by CellTiter-Blue assay; assay type: functional; conditions: read-out: LC50 (the source's name); outline: as §1
SR [9] = assay: Induction of apoptosis in human SR cells harboring wild type p53 assessed as pro-caspase 3 cleavage at 50 to 200 nM after 24 hrs by Western blot anlaysis; assay type: functional, cell-based; outline: as §2
NCI-H522 = assay: Antiproliferative activity against human NCI-H522 cells assessed as reduction in cell viability after 48 hrs by CellTiter-Blue assay; assay type: functional; conditions: NCI-H522, 48 h, read-out: LC50 (the source's name); outline: as §1

In the case of `CCCNNC(=O)/C=C/c1ccc(CNCCc2c(C)[nH]c3ccccc23)cc1.O=C(O)C(F)(F)F`, the CC50 (T47D) is reported as over 10 µM, the inhibition [1] is reported as “inactive” and the inhibition (Trypsin (Homo sapiens)) is reported as “inactive”. The CC50 (HOP-92) was over 10 µM, the Activity (HL-60) was “Active” and the CC50 (SNB-19) was over 10 µM. For the same molecule, the CC50 (OVCAR-3) was over 10 µM, the Activity [2] was “Non-Toxic” and the inhibition at 0.1 µM (MV4-11 [3]) was 100%. For the same molecule, the inhibition (MV4-11 [4]) was “inactive”, the Activity (MV4-11 [5]) was “Active” and the CC50 (SK-MEL-28) was 0.893 µM. The CC50 (SF-539) was over 10 µM, the CC50 (NCI-H23) was over 10 µM and the Activity (SR [6]) was “Active”. For the same molecule, the CC50 (CAKI-1) was 4.3 µM, the CC50 (HCC 2998) was 1.76 µM and the inhibition [7] was “inactive”. For the same molecule, the CC50 (OVCAR-4) was over 10 µM, the Activity (MV4-11 [8]) was “Active” and the CC50 (NCI-H322M) was over 10 µM. For the same molecule, the Activity (SR [9]) was “inactive” and the CC50 (NCI-H522) was over 10 µM.
